Drawing on ChEMBL document CHEMBL4316659, “Selective Antiproliferative Withanolides from Species in the Genera Eriolarynx and Deprea” (J Nat Prod, 2019), this text covers RatioGI50, GI50 and selectivity ratio for four molecules.

Bounds are passed on as bounds.

Data set [1] concerns SW1573. The data set is described as follows: Resistance factor, ratio of GI50 for Antiproliferative activity against human SW1573 cells over-expressing P-gp incubated for 48 hrs in presence of P-gp and CYP3A4/5 inhibitor verapamil by SRB assay to GI50 for antiproliferative activity against human SW1573 cells incubated for 48 hrs in presence of P-gp and CYP3A4/5 inhibitor verapamil by SRB assay. Type of data set: functional. Put shortly:
(§1)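 Resistance factor is GI50 in SW1573/Pgp divided by GI50 in wild-type SW1573. Both come from 48 h SRB assays, run with 10 μM verapamil (final) or without it.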
On the technique in general: Sulforhodamine B stains cellular protein and so reports cell mass.

The subject of data set [2] is HeLa. The data set is described as follows: Antiproliferative activity against human HeLa cells incubated for 48 hrs by SRB assay. In kind it is functional. Put shortly:
(§2)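 Cells kept in RPMI 1640 with 5% FBS and 2 mM L-glutamine at 37 °C under 5% CO2. Seeded at 2500 (A549, HBL-100, HeLa, SW1573) or 5000 (T-47D, WiDr, BJ-hTERT) cells/well and left 24 h. Compounds added as serial dilutions (0.01−100 μM) for 48 h. SRB staining read at 530 and 620 nm. GI50 calculated by NCI formulas. Mean of at least two independent experiments ± SD.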

The subject of data set [3] is HBL-100. Nature of the data set: Antiproliferative activity against human HBL100 cells incubated for 48 hrs by SRB assay. Type of data set: functional. The conditions noted are these: HBL-100, 48 h. Put shortly: as §2
A short description of data set [4]: Ratio of GI50 for antiproliferative activity against human hTERT-BJ cells incubated for 48 hrs by SRB assay to GI50 for antiproliferative activity against human T47D cells incubated for 48 hrs by SRB assay. Type of data set: toxicity, cell-based. As to conditions: hTERT-BJ cells versus T47D cells, read-out: RatioGI50. Put shortly:
(§3)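 Selectivity is GI50 in the nontumor BJ-hTERT fibroblasts divided by GI50 in each tumor line. All values come from the same 48 h SRB assay, with 0.01−100 μM serial dilutions.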

For data set [5], the system named is A549. The data set is described as follows: Antiproliferative activity against human A549 cells incubated for 48 hrs by SRB assay. Type of data set: functional. As to conditions: A549, 48 h. Put shortly:
as §2

For data set [6], the system named is SW1573. Nature of the data set: Antiproliferative activity against human SW1573 cells over-expressing P-gp incubated for 48 hrs in absence of P-gp and CYP3A4/5 inhibitor verapamil by SRB assay. Type of data set: functional. The conditions noted are these: SW1573, 48 h. Put shortly:
(§4)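 Wild-type SW1573 (2500 cells/well) and P-gp-overexpressing SW1573/Pgp (5000 cells/well) in RPMI 1640 with 5% FBS. Seeded 24 h, then exposed 48 h to serial dilutions (0.01−100 μM) with or without 10 μM verapamil (final) in the medium. Paclitaxel and vinblastine were reference drugs. SRB read at 530/620 nm. GI50 by NCI formulas, mean of at least two independent experiments ± SD.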

Data set [7] deals with SW1573. The data set is described as follows: Antiproliferative activity against human SW1573 cells incubated for 48 hrs by SRB assay. The conditions noted are these: SW1573, 48 h. Type of data set: functional. Put shortly:
as §2

Data set [8] in a line: Ratio of GI50 for antiproliferative activity against human hTERT-BJ cells incubated for 48 hrs by SRB assay to GI50 for antiproliferative activity against human A549 cells incubated for 48 hrs by SRB assay. Put shortly: as §3
In data set [9] the test system is T47D. Nature of the data set: Antiproliferative activity against human T47D cells incubated for 48 hrs by SRB assay. Type of data set: functional. Put shortly:
as §2

Data set [10] is described as follows: Ratio of GI50 for antiproliferative activity against human hTERT-BJ cells incubated for 48 hrs by SRB assay to GI50 for antiproliferative activity against human WiDr cells incubated for 48 hrs by SRB assay. In kind it is toxicity, cell-based. As to conditions: hTERT-BJ cells versus WiDr cells, read-out: RatioGI50. Put shortly: as §3
Data set [11] in a line: Ratio of GI50 for antiproliferative activity against human hTERT-BJ cells incubated for 48 hrs by SRB assay to GI50 for antiproliferative activity against human HeLa cells incubated for 48 hrs by SRB assay. In kind it is toxicity, cell-based. The conditions noted are these: hTERT-BJ cells versus HeLa cells, read-out: RatioGI50. Put shortly:
as §3

Data set [12] deals with SW1573. The data set is described as follows: Resistance factor, ratio of GI50 for Antiproliferative activity against human SW1573 cells over-expressing P-gp incubated for 48 hrs in absence of P-gp and CYP3A4/5 inhibitor verapamil by SRB assay to GI50 for antiproliferative activity against human SW1573 cells incubated for 48 hrs in absence of P-gp and CYP3A4/5 inhibitor verapamil by SRB assay. In kind it is functional. Put shortly:
as §1

Data set [13] has as its system SW1573. Nature of the data set: Antiproliferative activity against human SW1573 cells incubated for 48 hrs in presence of P-gp and CYP3A4/5 inhibitor verapamil by SRB assay. As to conditions: SW1573, 48 h. In kind it is functional. Put shortly: as §4
The subject of data set [14] is SW1573. The data set is described as follows: Antiproliferative activity against human SW1573 cells over-expressing P-gp incubated for 48 hrs in presence of P-gp and CYP3A4/5 inhibitor verapamil by SRB assay. In kind it is functional. As to conditions: SW1573, 48 h. Put shortly: as §4
The test system of data set [15] is SW1573. Nature of the data set: Antiproliferative activity against human SW1573 cells incubated for 48 hrs in absence of P-gp and CYP3A4/5 inhibitor verapamil by SRB assay. In kind it is functional. The conditions noted are these: SW1573, 48 h. Put shortly:
as §4

Data set [16] has as its system WiDr. The data set is described as follows: Antiproliferative activity against human WiDr cells incubated for 48 hrs by SRB assay. In kind it is functional. Put shortly: as §2
Data set [17] can be described thus: Antiproliferative activity against human hTERT-BJ cells incubated for 48 hrs by SRB assay. Type of data set: cell-based. Put shortly: as §2
Data set [18] is described as follows: Ratio of GI50 for antiproliferative activity against human hTERT-BJ cells incubated for 48 hrs by SRB assay to GI50 for antiproliferative activity against human SW1573 cells incubated for 48 hrs by SRB assay. Type of data set: toxicity, cell-based. The conditions noted are these: hTERT-BJ cells versus SW1573 cells, read-out: RatioGI50. Put shortly: as §3
Data set [19] in a line: Ratio of GI50 for antiproliferative activity against human hTERT-BJ cells incubated for 48 hrs by SRB assay to GI50 for antiproliferative activity against human HBL100 cells incubated for 48 hrs by SRB assay. Put shortly:
as §3

As usually defined, the GI50 is the concentration at which growth is held to half of that of the control. In the case of `CCO[C@@H]1O[C@@](C)([C@H]2CC(C)=C(C)C(=O)O2)[C@H]2CC[C@H]3[C@@H]4[C@@H](O)C=C5[C@@H](O)C=CC(=O)[C@]5(C)[C@H]4CC[C@]123`, the RatioGI50 in data set [1] is on record as 0.4; in data set [8] it was 2 - 10; in data set [12] it was 1.1; in data set [19], 2 - 10. The GI50 in data set [2] is 2.5 µM; in data set [3], 3.2 µM; in data set [5] it was 2.8 µM; in [6], 2.3 µM; in [7], 2.4 µM; in data set [9], 4.7 µM. Also, the 50% growth inhibitory concentration (GI50) in data set [13] turned out to be 3.9 µM; in [14] it was 1.7 µM; in data set [15], 2.1 µM; in [16] it was 6.1 µM. The selectivity ratio at 48 h in data set [4], in data set [10], in [11] and in data set [18] was 2 to 10 each time. In addition, the GI50 at 48 h in [17] was > 10 µM.
Consider `CO[C@H]1O[C@@](C)([C@H]2CC(C)=C(C)C(=O)O2)[C@H]2CC[C@H]3[C@@H]4[C@@H](O)C=C5[C@@H](O)C=CC(=O)[C@]5(C)[C@H]4CC[C@]123`, for which the RatioGI50 in data set [1] is reported as 0.7; in data set [8], 2 - 10; in [12] it was 1.1; in data set [19], 2 - 10. Also, the GI50 in [2] is 3.2 µM; in data set [3], 3.6 µM; in [5], 3.1 µM; in [6], 3.3 µM; in data set [7], 3.3 µM; in data set [9], 3.9 µM. Moreover, the GI50 is 3.5 µM in data set [13], 2.3 µM in data set [14], 3 µM in [15] and > 10 µM in [16]. Also, the selectivity ratio at 48 h in data set [4], in [10], in data set [11] and in [18] was 2 to 10 throughout. Moreover, in [17], the GI50 at 48 h was > 10 µM.
Regarding `CC1=C(C)C(=O)O[C@@H]([C@](C)(O)[C@H]2CC[C@H]3[C@@H]4[C@@H](O)C=C5[C@@H](O)C=CC(=O)[C@]5(C)[C@H]4CC[C@]23C)C1`, the RatioGI50 in [1] is 0.8; in data set [8], 2 - 10; in data set [12], 0.9; in data set [19] it was 2 - 10. Besides, the 50% growth inhibitory concentration (GI50) in [2] is 5.3 µM; in data set [3], 4.8 µM; in data set [5], > 10 µM; in [6], 3.2 µM; in data set [7], 4.1 µM; in [9], > 10 µM. The 50% growth inhibitory concentration (GI50) in data set [13] was 4.2 µM; in data set [14] it was 3.2 µM; in data set [15], 3.4 µM; in data set [16] it was > 10 µM. Moreover, the selectivity ratio at 48 h in data set [4], in [10], in data set [11] and in data set [18] was 2 to 10 throughout. For the same molecule, the concentration for 50% growth inhibition (GI50) at 48 h in [17] was > 10 µM.
`CC1=C(C)C(=O)O[C@@H]([C@]2(C)OC(O)[C@]34CC[C@H]5[C@@H]([C@@H](O)C=C6[C@@H](O)C=CC(=O)[C@@]65C)[C@@H]3CC[C@H]24)C1` (mixture of isomers): the GI50 in [2], in [3], in data set [5], in [7], in data set [9] and in data set [16] was > 10 µM throughout. For the same molecule, the selectivity ratio at 48 h in data set [4], in [10], in data set [11] and in data set [18] was 2 to 10 throughout. For the same molecule, the RatioGI50 in [8] and in [19] was 2 - 10 each time. Moreover, the concentration for 50% growth inhibition (GI50) at 48 h in [17] was > 10 µM.
